Test: Toxicity liver stage against HepG2, at 10uM
Assay type: cell-based
Design: test concentration 10 uM, cell line HepG2-A16-CD81EGFP
Details: human, HepG2-A16-CD81EGFP cells; read-out: INHIBITION
Outline: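 Uninfected HepG2-A16-CD81EGFP cells, 3 × 10^3 per well, 1536-well, plated on prespotted compound at 10 μM final, parasite-free screening media added to match infected plates; puromycin 10 μM positive, DMSO 0.5% negative; run in parallel with 48 h PbLuc assay at 37 °C, 5% CO2; viability by CellTiter-Glo luminescence, normalized to controls.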

In order of falling cytotoxicity at 10 µM:
1. CC(C)n1ccnc1C1CCCN(c2ccnc3ccccc23)C1 (centres undefined)  38.4%
2. CC(NC(=O)Cc1ccccc1F)(C(N)=O)c1cccc(Cl)c1 (centres undefined)  17.6%
3. Cc1nnc(N2C[C@@H](OCC3CCCC3)[C@H]3OCCC[C@H]32)s1  14.3%
4. Cc1cc(S(C)(=O)=O)c(C)c(S(=O)(=O)N2CCCCCC2)c1  14.1%
5. COC(=O)NCC(=O)N1CCCn2nc(CN3CC[C@H](F)C3)cc2C1  13%
6. CCC1CCCN(S(=O)(=O)c2cnn(C)c2)C1 (centres undefined)  12.9%
7. CCc1ccc(NC(=O)N2C[C@H]3CC[C@@]4(N=C(C)N(C)C4=O)[C@H]3C2)cc1  11%
8. CC[C@@H]1N(Cc2ccncc2)CCC[C@]12CCC(=O)N2C  10.5%
9. Cc1ncsc1CCCNC(=O)C1CC2(CCNCC2)CN1C (centres undefined)  9.18%
10. CC(C)(C)c1nc(CN(CCO)Cc2cc(Br)ccc2F)no1  8.52%
11. CN(C)C(=O)CN1CCC(c2c(C(N)=O)sc3ncccc23)C1 (centres undefined)  8.42%
12. CCNS(=O)(=O)C1CCN(C(=O)c2ccc(F)cc2)C1 (centres undefined)  7.98%
13. O=C(c1ccc[nH]1)N1CCOC2(COCCN(c3cncnc3)C2)C1 (centres undefined)  7.7%
14. CCCc1noc(C2CCN(C(=O)CCn3nc(C)cc3C)CC2)n1  7.47%
15. COc1cccc(OC)c1C(=O)NCC(c1cccn1C)N1CCCC1 (centres undefined)  6.89%
16. Cc1ccc(NC(=O)Cc2c(C)nc3c(c2C)c(=O)[nH]n3C)cc1F  6.87%
17. O=C1CC(c2ccncc2)C2(CCN(Cc3cccnc3)CC2)N1 (centres undefined)  6.26%
18. O=C1NC2(CCN(Cc3ccoc3)CC2)CC1c1ccncc1 (centres undefined)  6.05%
19. O=C(COc1cccc(F)c1)N1C[C@@H](O)[C@H](N2CCOCC2)C1  6.02%
20. O=S(=O)(Nc1cnn(C2CCOCC2)c1)c1ccc2c(c1)CCO2  5.42%
21. N#Cc1cc(F)ccc1CN1CCCCC1Cn1cncn1 (centres undefined)  5.41%
22. CN(CCNC(=O)c1cnc(-c2ccncc2)nc1)S(C)(=O)=O  5.23%
23. N#Cc1cccnc1NCc1cccc(C(=O)NCC2CCCCO2)c1 (centres undefined)  5%
24. COc1cc2c(cc1-c1nc3c(cnn3C(C)C3CC3)[nH]1)OCO2 (centres undefined)  4.82%
25. Cc1nc2cc(-c3nccn3C)nn2c(N2CCCC2)c1C  4.53%
26. Cc1cccc(NC(=O)N(CCC(F)(F)F)C[C@H](O)CO)c1  4.3%
27. Cc1cc(C(=O)N2CCC3(CCN3Cc3ccc(F)cc3)C2)no1 (centres undefined)  4.29%
28. O=C(O)CCn1ccc2c(nnc3c(-c4ccc(F)cc4)cnn32)c1=O  4.01%
29. COC(=O)c1ccc2c(c1)CCCN2S(=O)(=O)c1cn(C)c(C)n1  3.94%
30. COc1c(CNCc2ccc(CN(C)C)cc2)c(C)nn1C  3.87%
31. CSCc1ccc(C(=O)NCCCNc2ccc(C(F)(F)F)cn2)cc1  3.84%
32. CC(=O)N1N=C(c2ccccc2)OC1C(=O)NCCc1ccc(Cl)cc1 (centres undefined)  3.68%
33. CC(C)(C)C(=O)N1C[C@@H](F)[C@@H](OCc2nc3ccccc3o2)C1  3.33%
34. COC(=O)c1cc(C)nc(N2CCN(Cc3cc(C(C)C)no3)CC2)n1  3.29%
35. Cc1ccc(N2Cc3cnn(C)c3C(COCC3CC3)C2)nn1 (centres undefined)  3.28%
36. CN(CC(=O)N(CCC#N)c1ccccc1)C1CCc2ccccc21 (centres undefined)  3.15%
37. CC(C)Cc1noc(CN2CCC(C(=O)NCC3CCCO3)CC2)n1 (centres undefined)  3.13%
38. Cc1nc(C)n(C2CCCN(C(=O)CCCn3ccnc3)C2)n1 (centres undefined)  2.24%
39. Cc1cnn(C2CCCN(C(=O)c3cc4nc(C)ccc4o3)C2)c1 (centres undefined)  2.22%
40. Cc1cc(NCC2CCS(=O)(=O)C2)n2nc(C)cc2n1 (centres undefined)  1.41%
41. O=c1cc2c(nn1CN1CCOCC1)CCC2  1.31%
42. CSCCC1c2nc[nH]c2CCN1Cc1ccccc1C(F)(F)F (centres undefined)  1.09%
43. CC(C)(C)c1ncc(CNCC2CN(C3CC3)CCO2)s1 (centres undefined)  0.948%
44. Cc1nc(NC2CCCC2)cc(C2CCN2C(=O)c2cccnc2)n1 (centres undefined)  0.848%
45. O=C(CN(Cc1cccs1)C1CCS(=O)(=O)C1)NCC1CCCCC1 (centres undefined)  0.611%
46. CCN1CCN2CCCN(S(=O)(=O)c3ccc(C)cc3C)C2C1=O (centres undefined)  0.515%
47. CCC(NC(=O)C1CCN(C(=O)C2CC2)CC1)c1cn2cccnc2n1 (centres undefined)  0.0482%
48. Cc1occc1C(=O)NCC(=O)NCCOc1cccc(Cl)c1  0.0264%
49. COCc1noc(-c2ccc(N(C)Cc3ncccc3C)nc2)n1  -0.0612%
50. COc1ccc(N2CCN(C(=O)OC(C)(C)C)C(C(=O)O)C2)cc1 (centres undefined)  -0.318%
51. Cc1oc2nc[nH]c(=O)c2c1C(=O)N1CCCC(n2cccn2)C1 (centres undefined)  -0.513%
52. Cc1nsc(N2CCCN(C(=O)NCc3cccnc3)CC2)n1  -0.555%
53. Cc1ccccc1CN(Cc1ccccn1)C(=O)CN(C)C(C)C  -0.675%
54. O=C(Cc1ccc(F)cc1Cl)N[C@@H]1CCNC[C@H]1O  -0.918%
55. O=S(=O)(CCCc1ccccc1)Cc1nnnn1C1CC1  -1.01%
56. CCOc1ccccc1NC(=O)NCCc1ccoc1  -1.18%
57. CCc1ncc2c(n1)CN(Cc1nc(-c3cccnc3)no1)CC2  -1.62%
58. CN(Cc1ccc(F)cc1)CC1(O)CCN(C(=O)c2ccccc2)C1 (centres undefined)  -1.7%
59. Cc1nc(CNC(=O)NCC(F)(F)F)oc1C  -1.72%
60. CC1CN(CCc2ccncc2)CCO1 (centres undefined)  -1.99%
61. CCc1sc(C(=O)Nc2cnn(CC(=O)NC3CC3)c2)cc1C  -2.17%
62. Cc1cc(CNC(=O)COc2ccccc2F)c(C)o1  -2.33%
63. O=C(O)c1csc(S(=O)(=O)N2CCN(Cc3c(F)cccc3Cl)CC2)c1  -2.56%
64. CCc1nc(C2CCCN2C(=O)CCc2nc(C3CC3)no2)no1 (centres undefined)  -2.66%
65. CN(CC(=O)N1CCCCC1c1nc(C(C)(C)C)cs1)C1CC1 (centres undefined)  -2.77%
66. N#Cc1ccc(OCCNc2cccc(C(=O)N3CCOCC3)c2)cc1  -2.96%
67. CN1CC2(CCN(c3ncnc4c3CCNC4)CC2)OC1=O  -3.2%
68. CN1CCC(c2cccc(Cc3ccc(F)cc3)n2)CC1  -3.45%
69. Cn1cc(C(=O)N2CCCN(C3Cc4ccccc4C3)CC2)cn1  -3.68%
70. Oc1nc(N2CCOCC2)nc2c1CCN(Cc1cccnc1)CC2  -3.71%
71. O=C(Cn1ccnc1)N1C[C@@H]2CC[C@H](Oc3ccccc3)[C@@H]2C1  -3.71%
72. Cc1nn(C)cc1C(=O)N1CCCC(c2nccn2Cc2cscn2)C1 (centres undefined)  -4.32%
73. CC(=O)N1N=C(c2cccs2)OC1C(=O)NCc1ccc(C)o1 (centres undefined)  -4.67%
74. C[C@H]1CN(C(=O)c2cccnc2)C[C@@]12CCN(CCN1CCCC1)C2=O  -4.71%
75. Cc1ccc(C)c(S(=O)(=O)NC(=O)c2cccc3c2OCCO3)c1  -4.77%
76. O=C(N1CCOCC1)N1CCN(c2ccncc2Cl)CC1  -4.79%
77. CNC(=O)NC1CC2(CCNCC2)c2ccc(C)cc21 (centres undefined)  -4.97%
78. CCc1c(C)nc(C2CCCN2C(=O)c2cc(C)no2)nc1O (centres undefined)  -5.75%
79. CN(Cc1ccc(C#N)cc1)CC1CCS(=O)(=O)C1 (centres undefined)  -5.78%
80. Cc1cc(C)n(CCCN(C)C(=O)C2COc3ccccc3C2)n1 (centres undefined)  -5.95%
81. CC(C)Oc1cccc(CN(C)C(=O)Nc2cccn(C)c2=O)c1  -6.13%
82. CN1CCC(N(C)CCC(=O)N2CCC(OCc3ccccc3)CC2)C1 (centres undefined)  -6.35%
83. CC(C)(C)c1n[nH]c(C2CN(Cc3nnc(C4CC4)o3)CCO2)n1 (centres undefined)  -6.55%
84. O=C(NC[C@H]1OC[C@@H](NCc2ccccc2F)[C@@H]1O)Nc1ccccc1  -7.3%
85. O=C(NCc1cncc2c1CCN(Cc1cccc(F)c1)C2)C1CC1  -8.16%
86. Cc1nc2c(c(N(C)C)n1)CCN(C(=O)c1ccc(N)nc1)C2  -8.26%
87. COC1CN(C(=O)C2CC2)CCC(=O)N(C)c2ccccc21 (centres undefined)  -8.67%
88. COc1cc(CNC2CCc3nc(C)nn3C2)cc2c1OCCO2 (centres undefined)  -9.16%
89. COc1ccc2cc(C(=O)N3CCCC(n4ccnc4C)C3)[nH]c2c1 (centres undefined)  -9.74%
90. Cc1nccn1C1CCCN(C(=O)c2ccc3c(c2)nc(C)n3C)C1 (centres undefined)  -9.75%
91. Cc1nc(C2CCCN2C(=O)c2csc3c2CCCC3)no1 (centres undefined)  -10.3%
92. CC(=O)N1CCCN(CC(C)(O)c2cccc(C(F)(F)F)c2)CC1 (centres undefined)  -10.3%
93. NC(=O)C1CN(C(=O)Nc2ccccc2Oc2ccccc2Cl)CCO1 (centres undefined)  -10.5%
94. CCC(NC(=O)NCC(=O)Nc1ccc(F)cc1)c1ccncc1 (centres undefined)  -10.9%
95. CNc1cncc(C2CCCN2Cc2ccnc(N3CCCC3)n2)n1 (centres undefined)  -12.1%
96. COc1ccccc1CN1CC(O)CN(S(=O)(=O)C(C)C)CC1=O (centres undefined)  -12.4%
97. OC1(CN2CCCCC2)CCN(Cc2c[nH]c(CC3CCCC3)n2)C1 (centres undefined)  -13%
98. Cn1cc(C(=O)N2CCCC2c2ccc3c(c2)OCO3)ccc1=O (centres undefined)  -14.8%
99. CNS(=O)(=O)c1ccc(CNC(=O)c2c(C)oc(C)c2C)cc1  -17.1%
100. Cc1cc(C)n(CC2CN(Cc3cnc(C)s3)CCO2)n1 (centres undefined)  -19.7%
101. COc1ccc(C)cc1CN(C)CCCNS(C)(=O)=O  -43.2%
102. COCC1(NC(=O)C(c2ccc(F)cc2)N(C)C)CCCC1 (centres undefined)  -44.9%
103. Cc1cc(C)c(CNC(=O)NCCNc2ncccn2)c(=O)[nH]1  -49.4%
104. Cn1cc(CN2CC[C@H]3O[C@@H](COCc4cccnc4)CC[C@H]32)cn1  -73.8%
105. COCC1c2nnn(CC3CC3)c2CCN1C(=O)N1CCCC1 (centres undefined)  -131%
106. Cc1cccc(CN2CCc3ncnc(Oc4cccnc4)c3CC2)n1  -139%
107. COCCOc1ccc(NC(=O)N2CCOC(C(N)=O)C2)cc1F (centres undefined)  -140%
108. COc1cc(F)c(S(=O)(=O)NCc2ccnc(N(C)C)n2)cc1OC  -147%
109. O=C(CC1COCCN1)N1CCC(N2CCc3ccccc3C2)CC1 (centres undefined)  -176%
